Results on 41 compounds are retold here after ChEMBL document CHEMBL5032502, “Syntheses, Biological Evaluations, and Mechanistic Studies of Benzo[c][1,2,5]oxadiazole Derivatives as Potent PD-L1 Inhibitors with In Vivo Antitumor Activity” (J Med Chem, 2021).

Test [1] deals with T1, Programmed cell death protein 1/Programmed cell death 1 ligand 1 (Homo sapiens, UniProt Q9NZQ7). Briefly: Inhibition of human PD-1/PD-L1 interaction assessed as blockade activity incubated for 15 mins by HTRF assay. Type of test: protein-complex assay. The method in brief:
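Tag1-PD-L1 and Tag2-PD-1 proteins preincubated with compound (0.1 nM to 10 μM, triplicate) 15 min at room temperature, then anti-Tag1-Eu³⁺/anti-Tag2-XL665 added for 2 h at room temperature. Excitation 337 nm, emission 665 and […]. Signal taken as 665/615 ratio ×10 000; IC50 fitted from inhibition rates.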

Test [2] has as its system MC-38. Briefly: Cytotoxicity against mouse MC38 cells assessed as inhibition of cell viability at 10 uM incubated for 24 hrs by MTT assay. The class given is functional, cell-based. The method in brief: (§1)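 PD-L1⁺/aAPC/CHO-K1 cells (2000/well) or MC38 cells (5000/well) allowed to adhere for 12 h, then exposed to compound in medium with 1% final DMSO for 24 h. MTT added for 4 h, medium replaced with DMSO, absorbance read.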

Test [3] relates to CHO-K1. Briefly: Cytotoxicity against CHO-K1 cells expressing PD-L1/aAPC assessed as inhibition of cell viability at 10 uM incubated for 24 hrs by MTT assay. The class given is functional, cell-based. Particulars: Cricetulus griseus. The procedure, abridged: as §1
In test [4] the test system is Jurkat. As to the kind of experiment: Cytotoxicity against human Jurkat cells expressing PD-1/NFAT/Luc assessed as inhibition of cell viability at 10 uM incubated for 24 hrs by CCK8 assay. Type of test: functional, cell-based. The method in brief:
(§2)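 PD-1⁺/NFAT-luc/Jurkat cells seeded at 20 000 per well, treated with compound in medium with 1% final DMSO for 24 h. CCK8 added for 4 h, then absorbance read.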

Test [5] deals with Jurkat. As to the kind of experiment: Cytotoxicity against human Jurkat cells expressing PD-1/NFAT/Luc assessed as inhibition of cell viability at 0.1 to 10 uM incubated for 24 hrs by CCK8 assay. Type of test: functional, cell-based. Particulars: dose 0.1-10 µM. The procedure, abridged: as §2
Test [6] has as its system MC-38. As to the kind of experiment: Cytotoxicity against mouse MC38 cells assessed as inhibition of cell viability at 0.1 to 10 uM incubated for 24 hrs by MTT assay. Particulars: dose 0.1-10 µM. Type of test: functional, cell-based. The method in brief:
as §1

Test [7] relates to CHO-K1. As to the kind of experiment: Cytotoxicity against CHO-K1 cells expressing PD-L1/aAPC assessed as inhibition of cell viability at 0.1 to 10 uM incubated for 24 hrs by MTT assay. Type of test: functional, cell-based. Particulars: Cricetulus griseus, dose 0.1-10 µM. The procedure, abridged:
as §1

The target in test [8] is Programmed cell death protein 1/Programmed cell death 1 ligand 1 (Homo sapiens) (UniProt Q15116+Q9NZQ7). To be noted: Jurkat, time 6.0 hrs.
The target in test [9] is T1, Programmed cell death protein 1/Programmed cell death 1 ligand 1. As to the kind of experiment: Inhibition of human PD-1/PD-L1 interaction in human Jurkat cells expressing PD-1/NFAT/Luc cocultured with CHO-K1 cells expressing PD-L1/aAPC assessed as Jurkat T-lymphocyte activation measured after 6 hrs by luciferase reporter gene based luminescence assay. The class given is cell-based.

The structures appear in SMILES notation. Active and inactive are the calls of the source. The calls are words filed in the database; no cut-off is given here.

T1 sequence (Q15116 whole entry): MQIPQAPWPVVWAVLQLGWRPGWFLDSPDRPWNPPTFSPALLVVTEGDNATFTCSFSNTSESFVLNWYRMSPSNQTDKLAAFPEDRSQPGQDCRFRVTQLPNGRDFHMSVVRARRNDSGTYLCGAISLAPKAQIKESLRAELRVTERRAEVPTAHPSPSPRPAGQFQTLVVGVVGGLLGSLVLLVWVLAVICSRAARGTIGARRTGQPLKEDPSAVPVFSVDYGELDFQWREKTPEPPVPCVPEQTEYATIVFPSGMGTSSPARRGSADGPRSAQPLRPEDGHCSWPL
T1 sequence (Q9NZQ7 whole entry): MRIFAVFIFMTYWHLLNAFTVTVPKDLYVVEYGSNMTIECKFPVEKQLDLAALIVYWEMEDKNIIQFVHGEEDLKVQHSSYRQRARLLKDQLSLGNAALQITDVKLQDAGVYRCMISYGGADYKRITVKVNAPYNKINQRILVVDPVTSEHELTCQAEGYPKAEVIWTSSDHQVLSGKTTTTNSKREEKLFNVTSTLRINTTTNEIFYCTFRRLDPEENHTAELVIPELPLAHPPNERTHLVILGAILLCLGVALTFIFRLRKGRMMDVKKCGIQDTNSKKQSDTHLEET

Consider `Cc1c(COc2cc(OCc3ccc4nonc4c3)c(CN[C@H](CO)C(=O)O)cc2Cl)cccc1-c1ccccc1`, for which the IC50 in [1] was 16.6 nM.

Take `Clc1cc(CNCCN2CCCCC2)c(OCc2ccc3nonc3c2)cc1OCc1cccc(-c2ccccc2)c1Cl`: the IC50 in [1] was 291 nM.

`O=S(=O)(O)CCNCc1cc(Cl)c(OCc2cccc(-c3ccccc3)c2Br)cc1OCc1ccc2nonc2c1`: the IC50 in test [1] is 26.9 nM.

`Cc1c(COc2ccc(CN[C@H](CO)C(=O)O)c(OCc3ccc4ccoc4c3)c2)cccc1-c1ccccc1`: in test [1], the IC50 came out at 2340 nM.

In the case of `O=C(O)[C@@H](CO)NCc1cc(Cl)c(OCc2cccc(-c3ccc(F)cc3)c2Cl)cc1OCc1ccc2nonc2c1`, the IC50 in test [1] came to 56.1 nM.

For the compound `O=C(O)[C@@H](CO)NCc1cc(F)c(OCc2cccc(-c3ccccc3)c2Cl)cc1OCc1ccc2nonc2c1`, in test [1], the IC50 was 9.5 nM.

With `OC[C@@H](O)CNCc1cc(Cl)c(OCc2cccc(-c3ccccc3)c2Br)cc1OCc1ccc2nonc2c1`, in [1], the IC50 turned out to be 15.9 nM.

Turning to `O=C(O)[C@H]1C[C@@H](O)CN1Cc1cc(Cl)c(OCc2cccc(-c3ccccc3)c2Br)cc1OCc1ccc2nonc2c1`, in test [1], the concentration for half-maximal inhibition (IC50) was found to be 24.3 nM. The result in the test on MC-38 [2], in the test on CHO-K1 [3] and with Jurkat [4] was Active.

As for `OC[C@H](O)CNCc1cc(Cl)c(OCc2cccc(-c3ccccc3)c2Br)cc1OCc1ccc2nonc2c1`, in test [1], the IC50 amounted to 14.6 nM.

On to `OC1CCC(NCc2cc(Cl)c(OCc3cccc(-c4ccccc4)c3Br)cc2OCc2ccc3nonc3c2)CC1` (stereo not drawn), for which the half-maximal inhibitory concentration (IC50) in test [1] stood at 57.2 nM.

In the case of `OCCNCc1cc(Cl)c(OCc2cccc(-c3ccccc3)c2Br)cc1OCc1ccc2nonc2c1`, the IC50 in [1] was 30.8 nM.

`O=C(O)[C@@H](CO)NCc1ccc(OCc2cccc(-c3ccccc3)c2C(F)(F)F)cc1OCc1ccc2nonc2c1`: the IC50 in test [1] stood at 1380 nM.

Regarding `O=C(O)[C@@H](CO)NCc1cc(F)c(OCc2cccc(-c3ccccc3)c2Br)cc1OCc1ccc2nonc2c1`, the IC50 in [1] is 7.8 nM. Besides, the outcome with Jurkat [5], with MC-38 [6] and with CHO-K1 [7] was inactive.

Compound `Cc1c(COc2ccc(CN[C@H](CO)C(=O)O)c(OCc3cccc(C#N)c3)c2)cccc1-c1ccccc1` showed an RLU in test [8] of 1.83. The 50% effective concentration (EC50) in test [9] came out at 2080 nM. Moreover, in test [1], the IC50 is 35.8 nM. The outcome in the test on MC-38 [2], in the test with CHO-K1 [3] and in the test on Jurkat [4] was Active.

Take `O=C(O)[C@@H](CO)NCc1cc(Cl)c(OCc2cccc(-c3ccccc3)c2F)cc1OCc1ccc2nonc2c1`: in [1], the IC50 worked out at 3.5 nM. The result in the test on Jurkat [5], in the test with MC-38 [6] and with CHO-K1 [7] was inactive.

On to `O=C(O)[C@@H](CO)NCc1cc(Cl)c(OCc2cccc(-c3cccc(F)c3)c2Cl)cc1OCc1ccc2nonc2c1`, for which, in [1], the half-inhibitory concentration (IC50) came out at 6.5 nM. Besides, the result in the test with Jurkat [5], in the test on MC-38 [6] and with CHO-K1 [7] was inactive.

For the compound `O=C(O)[C@@H](CO)NCc1cc(Cl)c(OCc2cccc(-c3cccc(O)c3)c2Cl)cc1OCc1ccc2nonc2c1`, the half-inhibitory concentration (IC50) in test [1] was 58.7 nM.

For `Cc1c(COc2ccc(CN[C@H](CO)C(=O)O)c(OCc3ccc4nsnc4c3)c2)cccc1-c1ccccc1`, in test [1], the half-inhibitory concentration (IC50) is 206 nM.

`CC(C)(C)OC[C@@H](NCc1cc(Cl)c(OCc2cccc(-c3ccccc3)c2Cl)cc1OCc1ccc2nonc2c1)C(=O)N[C@H](CO)C(=O)O`: the IC50 in [1] was 393 nM.

`O=C(O)C1CN(Cc2cc(Cl)c(OCc3cccc(-c4ccccc4)c3Br)cc2OCc2ccc3nonc3c2)C1`: the IC50 in test [1] turned out to be 52.3 nM.

Turning to `Cc1c(COc2ccc(CN[C@H](CO)C(=O)O)c(OCc3cccc4nonc34)c2)cccc1-c1ccccc1`, the IC50 in test [1] is 2160 nM.

For `NS(=O)(=O)CCNCc1cc(Cl)c(OCc2cccc(-c3ccccc3)c2Br)cc1OCc1ccc2nonc2c1`, the half-inhibitory concentration (IC50) in test [1] turned out to be 342 nM.

For `Cc1c(COc2ccc(CN[C@H](CO)C(=O)O)c(OCc3ccc4nonc4c3)c2)cccc1-c1ccccc1`, the half-inhibitory concentration (IC50) in [1] turned out to be 33.7 nM.

Consider `O=C(O)[C@@H](CO)NCc1cc(Cl)c(OCc2cccc(-c3cccc(F)c3)c2Br)cc1OCc1ccc2nonc2c1`, for which, in test [1], the 50% inhibitory concentration (IC50) amounted to 8.2 nM. Also, the outcome in the test with Jurkat [5], in the test with MC-38 [6] and in the test on CHO-K1 [7] was inactive.

As to `O=C(O)[C@@H](CO)NCc1cc(Cl)c(OCc2cccc(-c3ccccc3)c2Cl)cc1OCc1ccc2nonc2c1`, in test [1], the IC50 is 3.3 nM.

For `O=C(O)[C@@H](CO)NCc1cc(Cl)c(OCc2cccc(-c3cccc(Cl)c3)c2Br)cc1OCc1ccc2nonc2c1`, in test [1], the concentration for half-maximal inhibition (IC50) is 24.3 nM.

Consider `COc1nc(OCc2cccc(-c3ccccc3)c2C)ccc1CNCCNC(C)=O`, for which the outcome in the test on MC-38 [2], with CHO-K1 [3] and with Jurkat [4] was Active.

In the case of `O=C(O)[C@@H]1CCCCN1Cc1cc(Cl)c(OCc2cccc(-c3ccccc3)c2Br)cc1OCc1ccc2nonc2c1`, the IC50 in [1] turned out to be 13.3 nM.

As to `CN1CCN(Cc2cc(Cl)c(OCc3cccc(-c4ccccc4)c3Br)cc2OCc2ccc3nonc3c2)CC1`, the IC50 in test [1] is 3590 nM.

Regarding `O=C(O)CNCc1cc(Cl)c(OCc2cccc(-c3ccccc3)c2Br)cc1OCc1ccc2nonc2c1`, the concentration for half-maximal inhibition (IC50) in test [1] is 33.7 nM.

As to `O=C1CC[C@@H](CNCc2cc(Cl)c(OCc3cccc(-c4ccccc4)c3Cl)cc2OCc2ccc3nonc3c2)N1`, in test [1], the IC50 turned out to be 21.6 nM.

`COc1cccc(-c2cccc(COc3cc(OCc4ccc5nonc5c4)c(CN[C@H](CO)C(=O)O)cc3Cl)c2Br)c1`: the IC50 in test [1] is 7.8 nM.

As for `OC1CCN(Cc2cc(Cl)c(OCc3cccc(-c4ccccc4)c3Br)cc2OCc2ccc3nonc3c2)CC1`, in test [1], the IC50 worked out at 1050 nM.

For `O=C(O)[C@@H](CO)NCc1cc(Cl)c(OCc2cccc(-c3cccc(OCCCO)c3)c2Br)cc1OCc1ccc2nonc2c1`, the IC50 in [1] came out at 30.9 nM.

Take `O=C(O)[C@@H](CO)NCc1cc(Cl)c(OCc2cccc(-c3cccc(OCCCO)c3)c2Cl)cc1OCc1ccc2nonc2c1`: the IC50 in test [1] is 60.9 nM.

For the compound `CS(=O)(=O)c1ccc(-c2cccc(COc3cc(OCc4ccc5nonc5c4)c(CN[C@H](CO)C(=O)O)cc3Cl)c2Cl)cc1`, the IC50 in test [1] was over 1000 nM.

`O=C(O)[C@@H](CO)NCc1cc(Br)c(OCc2cccc(-c3ccccc3)c2Br)cc1OCc1ccc2nonc2c1`: the IC50 in test [1] was 27.5 nM.

Take `CC(=O)NCCNCc1cc(Cl)c(OCc2cccc(-c3ccccc3)c2Br)cc1OCc1ccc2nonc2c1`: in test [1], the IC50 was 130 nM.

`CC(C)C[C@H](NCc1cc(Cl)c(OCc2cccc(-c3ccccc3)c2Cl)cc1OCc1ccc2nonc2c1)C(=O)N[C@H](CC(C)C)C(=O)O`: the IC50 in test [1] was determined as 1580 nM.

As for `O=C(O)[C@@H](CO)NCc1cc(Cl)c(OCc2cccc(-c3cccc(OCCO)c3)c2Cl)cc1OCc1ccc2nonc2c1`, the IC50 in test [1] was determined as 101 nM.

As for `O=C(O)[C@@H](CO)NCc1cc(Cl)c(OCc2cccc(-c3cccc(F)c3F)c2Cl)cc1OCc1ccc2nonc2c1`, in test [1], the concentration for half-maximal inhibition (IC50) is 162 nM.
